Laboratory results as given in ChEMBL document CHEMBL3425405, “Discovery of Small Molecules for Up-Regulating the Translation of Antiamyloidogenic Secretase, a Disintegrin and Metalloproteinase 10 (ADAM10), by Binding to the G-Quadruplex-Forming Sequence in the 5' Untranslated Region (UTR) of Its mRNA” (J Med Chem, 2015).
Calls of active or inactive are those of the source. The rule behind the calls is not given here.

Key:
[1] = tested on: HeLa; assay: Binding affinity to Bcl-2 RNA QGRS (unknown origin) transfected in human HeLa cells assessed as increase in ADAM10 translation efficiency at 2.5 uM after 24 hrs by Renilla/firefly dual luciferase reporter assay; type: cell-based
Procedure, shortened: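 HeLa cells carrying luciferase reporter plasmids with the N-Ras, Bcl-2 or VEGF 5′-UTR quadruplex (or its mutant) treated with compound up to 2.5 μM for 24 h. Renilla/firefly luciferase activity then measured.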

[2] = tested on: HeLa; assay: Binding affinity to ADAM10 A10-mutant RNA QGRS (unknown origin) transfected in human HeLa cells assessed as increase in ADAM10 translation efficiency at 0.5 to 2.5 uM after 24 hrs by Renilla/firefly dual luciferase reporter assay; type: cell-based
Procedure, shortened: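 HeLa cells transfected with 0.8 μg A10-Wt, A10-Mut or A10-Del plasmid (G-quadruplex motif upstream of Renilla in psiCHECK-2). Screening: 24 h at a single 2 μM concentration. Follow-up: plasmid for 12 h, then 0, 0.5, 1 or 2.5 μM for 24 h. Renilla normalized to firefly, relative to untreated control; mean ± SD of three independent measurements.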

[3] = tested on: HEK-APP; assay: Binding affinity to ADAM10 A10-RNA QGRS (unknown origin) transfected in HEK-APP cells assessed as increase in ADAM10 protein expression at 1 uM after 48 hrs by Western blotting method; type: cell-based
Procedure, shortened: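 HEK-APP cells (DMEM, 10% FBS, 2 mM glutamine, 0.2 mg/mL G418) treated with 0, 0.5, 0.75, 1 or 1.5 μM compound for 48 h. Lysates in Tris/NaCl/EDTA/1% Triton buffer immunoblotted for ADAM10, APP and β-actin; conditioned medium blotted for sAPPα. Signal by densitometry, normalized to β-actin, relative to blank control; mean ± SD, three independent experiments.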

[4] = Selectivity index, ratio of affinity to N-Ras RNA QGRS (unknown origin) to ADAM10 A10-Wt RNA QGRS (unknown origin) by Renilla/firefly dual luciferase reporter assay
[5] = Effect on secondary structure of ADAM10 A10-RNA QGRS (unknown origin) by CD spectroscopy

CCn1c2ccccc2c2cc(/C=C/c3cc(N4CCN(C)CC4)c4ccccc4[n+]3C)ccc21.[I-]
Activity [1]: 20%
Activity [2]: inactive
Activity [3]: 76.8%
Selectivity Index [4]: 3
Activity [5]: inactive
